# Source: PubChem (several laboratories)
# Shown are actives, neighbours in structure and some others; about 2.4% of the full set was active somewhere.
# Neddyl block = inhibitors of cullin neddylation, primary screen, biochemical, TR-FRET, uHTS, NAE and Ubc12. NEDD8-conjugating enzyme Ubc12 (Homo sapiens) + NEDD8-activating enzyme E1 regulatory …. inhibition, % at 25 µM. 0.58% of 360,000 active; in the data active means inhibition above about 36%
# Rpn11 inh = Rpn11 (PSMD14) deubiquitinase inhibitors, primary screen, biochemical, fluorescence polarization, uHTS; 0.59% of 360,000 active; 26S proteasome non-ATPase regulatory subunit 14 (Homo sapiens), O00487; human 26S proteasome, Ub4-pepOG fluorescence polarization; 20S core pre-blocked with epoxomicin; inhibition, % at 20 µM;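 active means inhibition at 20 µM, scaled to each plate's controls, above about 33%, limit read from the data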
# Rin1-Abl PPI inh = inhibitors of Rin1-Abl protein binding, primary screen, biochemical, TR-FRET | inhibition, % at 7.35 µM | 0.4% of 360,000 active | AID 588664, 2011; in the data active means inhibition above about 5%, passing the limit was not always enough
# TPT1 inhibitor = Candida albicans TPT1 enzyme inhibitors, primary screen, biochemical, fluorescence polarization; 0.81% of 300,000 active; inhibition, % at 5 µM; recombinant caTPT1, FP RNA substrate dephosphorylation; tRNA 2'-phosphotransferase TPT1 (Candida albicans SC5314);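 active means inhibition above the mean of all tested compounds plus 3 SD, set per screening campaign, cut at about 24% in these data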;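 further: plate controls were DMSO alone for no effect and ferristatin control at 100 nM for full effect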
# CSN deneddyl inh = inhibitors of CSN-mediated cullin deneddylation, primary screen, biochemical, fluorescence polarization, uHTS; inhibition, % at 12.5 µM; Purified CSN, SCF-Nedd8-OG deneddylation; 0.38% of 360,000 active; COP9 signalosome complex subunit 5 (Homo sapiens), Q92905;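 active means pattern-corrected inhibition above about 35%, with an unprinted fluorescence ratio check between 0.5 and 1.5, limit read from the data, passing the limit was not always enough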;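 further: 0% = enzyme with substrate and 100% = substrate without enzyme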
#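 Assay system: purified human Csn5 enzyme expressed in HEK293T cells; measure: % inhibition; also added: SCFSkp2-Nedd8OG substrate at 10 nM final; technique: fluorescence polarization; times: reaction 90 min, room temperature; medium: Tris buffer pH 7.5, NaCl, DTT, Tween-20, trehalose, ovalbumin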
# HNF4A DNA FP = change in binding of human HNF4A to DNA, primary screen, biochemical, fluorescence polarization, FITC-DNA | Hepatocyte nuclear factor 4-alpha (Homo sapiens), P41235 | 1 h | activity change, % at 10 µM | 0.3% of 360,000 active | AID 1224865, 2016; in the data active means activity change above about 30%, passing the limit was not always enough
# caTPT1 confirm = Candida albicans TPT1 inhibitors, confirmation, biochemical, fluorescence polarization, triplicate. 74% of 2,400 active. shares compounds with TPT1 inhibitor. AID 2149, 2009. inhibition, % at 5 µM. recombinant caTPT1, RNase T1 coupled;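 active means inhibition above the primary screen limit, the mean inhibition of all tested compounds plus 3 SD, cut at about 25% in these data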
# RNase T1 counter = RNase T1 inhibitors, counter-screen for TPT1 inhibitor project, biochemical, fluorescence polarization | shares compounds with TPT1 inhibitor | RNase T1 cleavage, 1536-well | inhibition, % at 5 µM | 83% of 2,400 active;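 active means inhibition above the solvent-only control well mean plus 3 SD, limit set per screening run, cut at about 23% in these data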;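 further: plate controls were DMSO wells with enzyme for no effect and wells without RNase T1 for full effect; inhibitors block cleavage so intact labeled substrate keeps polarization high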
# Rpn11 inh conf = Rpn11 (PSMD14) deubiquitinase inhibitors, confirmation, biochemical, fluorescence polarization, single concentration | shares compounds with Rpn11 inh | purified human 26S proteasome, Ub4-pepOG fluorescence polarization; proteasome pretreated with epoxomicin | 29% of 1,900 active | inhibition, % at 20 µM
# MMP-2 inh = MMP-2 enzyme inhibition, confirmation, counter-screen for RPN11 inhibitor project, biochemical, fluorescence, single concentration | shares compounds with Rpn11 inh | recombinant MMP-2, FRET peptide cleavage fluorescence | inhibition, % at 20 µM | 4% of 1,900 active | AID 602330, 2012;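 further: human MMP-2 activated beforehand with APMA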
# Thrombin inh = bovine thrombin protease inhibition, confirmation, counter-screen for Rpn11 inhibitor project, biochemical, fluorescence polarization, single concentration | 13% of 1,900 active | inhibition, % at 20 µM | bovine thrombin cleavage of Ub4-pepOG | AID 602333, 2012 | shares compounds with Rpn11 inh;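 active means mean inhibition at least 40% at 20 µM, or signal 3 deviations below plate average, so some actives read negative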;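 further: plate controls were thrombin with DMSO for no effect and buffer wells lacking thrombin for full effect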
# Target sequence (P00735 whole entry, looked up): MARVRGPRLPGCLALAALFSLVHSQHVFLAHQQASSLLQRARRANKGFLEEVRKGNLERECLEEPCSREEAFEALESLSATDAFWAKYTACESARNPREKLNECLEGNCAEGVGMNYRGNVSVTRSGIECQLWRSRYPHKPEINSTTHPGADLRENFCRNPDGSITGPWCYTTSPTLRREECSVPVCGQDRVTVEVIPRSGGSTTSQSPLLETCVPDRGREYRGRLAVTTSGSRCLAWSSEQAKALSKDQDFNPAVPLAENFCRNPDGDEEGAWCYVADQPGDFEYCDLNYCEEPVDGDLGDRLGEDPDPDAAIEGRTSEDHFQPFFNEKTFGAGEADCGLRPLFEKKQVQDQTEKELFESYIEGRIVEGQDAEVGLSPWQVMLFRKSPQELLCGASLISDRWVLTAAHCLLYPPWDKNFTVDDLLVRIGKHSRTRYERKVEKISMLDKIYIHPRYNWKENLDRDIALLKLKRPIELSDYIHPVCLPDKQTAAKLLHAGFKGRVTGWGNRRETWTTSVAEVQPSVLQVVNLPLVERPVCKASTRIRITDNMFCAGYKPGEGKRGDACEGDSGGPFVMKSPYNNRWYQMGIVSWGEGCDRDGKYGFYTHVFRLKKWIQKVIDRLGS
# Numbers without * were called inactive; i = inactive; x = no result shown; + = active, no number; ! = not active in a repeat. Unless noted, no stated cut-off is given here; in the data, active means inhibition above about 40%; inactive means the rest.
SMILES,Neddyl block,Rpn11 inh,Rin1-Abl PPI inh,TPT1 inhibitor,CSN deneddyl inh,HNF4A DNA FP,caTPT1 confirm,RNase T1 counter,Rpn11 inh conf,MMP-2 inh,Thrombin inh
CN(C(=O)C1CCCC1)C1CCS(=O)(=O)C1 (configuration not stated),4.6,-4.5,4.8,-0.4,-8.3,-1.9,x,x,x,x,x
c1ccc2c(c1)nc(-c1ccncc1)n2CCNc1nc(CN2CCCCC2)cs1,-4.2,5.1,0.0,-7.4,-1.2,-1.5,x,x,x,x,x
O=C(CNC(=O)c1ccccc1)OCc1cccc([N+](=O)[O-])c1,-15.7,8.2,-0.9,1.3,-11.9,6.0,x,x,x,x,x
Cc1c(N=C2Nc3cccc4cccc2c34)c(=O)n(-c2ccccc2)n1C,-16.5,x,0.0,87.8*,18.7,42.6*!,108.5*,113.6*,-9.9,-38.2,+
COc1ccc2c(C)cc(SCC(=O)NC3CCCCC3)nc2c1,i,2.3,0.1,x,-3.5,1.8,x,x,x,x,x
O=C(NCC(c1cccs1)N1CCOCC1)c1cc(S(=O)(=O)N2CCOCC2)ccc1F (configuration not stated),8.2,2.5,4.7,2.4,-2.0,1.8,x,x,x,x,x
CCn1c(C)cc(/C=C2/SC(=S)N(CC(=O)O)C2=O)c1C,-65.0,52.3*,-1.9,83.1*,28.1,44.2*,94.3*,102.3*,96.9*,-16.6,63.1*
O=C(NC(=S)N1CCCC(C(F)(F)F)C1)c1ccc(F)cc1 (configuration not stated),-12.8,-1.8,-0.9,-1.0,1.0,0.9,x,x,x,x,x
O=c1cc(Cl)[nH]c(=O)n1CCNc1ncc(C(F)(F)F)cc1Cl,2.4,81.9*,-0.5,73.5*,36.6*,50.5*,72.4*,84.7*,99.1*,7.1,87.0*
CCc1ccc(-c2cc(C(=O)NCc3ccccn3)c3ccccc3n2)cc1,31.3,0.8,-2.2,5.2,1.7,0.4,x,x,x,x,x
COc1cccc(C(=O)Nc2ccccc2)c1,0.6,1.6,-0.9,0.6,-2.5,0.0,x,x,x,x,x
O=C1NC[C@@H](CCCCN2CCN(CCC3CCCCC3)C(=O)C2=O)N(CC2CCCCC2)C1=O,4.8,x,x,x,-3.0,1.4,x,x,x,x,x
CC(=Nc1ccc(C)cc1C)c1sc2ccccc2c1O,43.7*,38.3*,-2.0,55.4*,6.0,20.9,78.9*,93.5*,24.8,10.1,2.3
Cc1ccc(NS(=O)(=O)c2cc([N+](=O)[O-])ccc2N/N=C/c2sc(N3CCOCC3)nc2-c2ccccc2)c(C)c1,-13.7,43.6*,-1.8,56.1*,14.2,20.6,55.3*,73.0*,39.3,-5.2,8.7
COC(=O)c1c(NC(=O)COC(=O)c2ccccc2O)sc2c1CCCCC2,21.9,-6.0,3.4,4.0,-5.4,-2.3,x,x,x,x,x
COc1cc(/C=C2/CCC/C(=C\c3cc(O)c(OC)c(Cl)c3)C2=O)cc(Cl)c1O,16.7,63.8*,-0.7,36.4*,9.4,14.6,18.7,23.2*,7.2,46.9*,5.3
S=C(NCc1ccccn1)NN=Cc1ccccn1,-26.0,22.7,-3.0,x,-5.2,1.5,x,x,x,x,x
COc1cc(OC)c(OC)cc1/C=C1\Oc2cc(OS(C)(=O)=O)ccc2C1=O,-6.9,96.7*,-2.7,75.0*,55.1*,73.4*,71.5*,77.7*,69.2*,4.6,-12.1
NC(c1csc(NC(=O)Nc2ccc(OC(F)(F)F)cc2)n1)C1CCCCC1 (configuration not stated),-2.9,-4.5,5.1,x,11.6,1.0,x,x,x,x,x
CC(C)c1ccc2c(c1)C1Cc3ccccc3C1N2 (configuration not stated),16.1,56.8*,-0.9,28.6*,13.6,-0.3,13.4,21.5*,1.7,5.8,-3.2
CCCN1C(=O)/C(=C/c2c(NCCCOC(C)C)nc3c(C)cccn3c2=O)SC1=S,-30.3,109.7*,4.9,120.7*,55.6*,84.5,115.6*,128.7*,83.5*,-20.8,48.5*
CC[C@]12c3[nH]c4cc(-c5ccco5)ccc4c3CCN1C(=O)[C@@H](CC(=O)NCCC1=CCCCC1)C[C@@H]2C(=O)N1CCN(C(=O)c2ccco2)CC1,x,30.9,-5.0,x,25.8,0.4,x,x,x,x,x
CCOc1cc(/C=C2\SC(=O)N(c3ccc(O)cc3)C2=O)ccc1O,-32.4,67.5*,-0.4,69.9*,26.6,8.2,73.8*,77.0*,15.2,1.0,6.1
Nc1nc2ccccc2n1C(=O)c1ccc(F)cc1,26.8,-4.2,-2.1,4.0,-3.5,-0.6,x,x,x,x,x
Nc1ncncc1-c1ccccc1Cl,7.0,3.9,2.4,x,6.3,1.5,x,x,x,x,x
COC(=O)/C=c1/s/c(=C(\C#N)C(=O)NCc2ccco2)n(-c2ccc(C)cc2)c1=O,-12.6,56.6*,-3.8,82.2*,30.7,5.2,19.6,27.3*,11.0,-12.3,20.2
O=C1OC(c2cccs2)=N/C1=C\c1ccc(-c2cccc(Cl)c2)o1,39.0,48.2*,-0.7,40.2*,17.1,11.7,166.5*,171.0*,4.8,-5.1,9.5
COc1ccc(OC)c(C2C(C#N)=C(N)Oc3cc(N)ccc32)c1 (configuration not stated),18.9,7.8,1.7,2.3,5.7,3.9,x,x,x,x,x
Cc1sc2nc(CSc3nnc(Cc4cccs4)n3C3CCCCC3)[nH]c(=O)c2c1C,11.7,72.0*,-0.5,37.5*,15.1,29.9,65.5*,73.6*,102.1*,-6.6,58.9*
